Screening data as filed in PubChem BioAssay.
Only some compounds are listed: those with a hit (about 3.1% of all), similar ones and a draw of the others.
KCNQ1 pot – potentiates or activates the human KCNQ1 potassium channel; P51787; CHO-K1 KCNQ1, thallium flux FluxOR fluorescence; hits give high values; B-score at 10 µM; actives 0.35% (n = 310,000);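 active = fluorescence ratio B-score, a plate-corrected score, at least three library SD, with initial intensity B-score within 5 SD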
Target sequence (P51787 whole entry, looked up): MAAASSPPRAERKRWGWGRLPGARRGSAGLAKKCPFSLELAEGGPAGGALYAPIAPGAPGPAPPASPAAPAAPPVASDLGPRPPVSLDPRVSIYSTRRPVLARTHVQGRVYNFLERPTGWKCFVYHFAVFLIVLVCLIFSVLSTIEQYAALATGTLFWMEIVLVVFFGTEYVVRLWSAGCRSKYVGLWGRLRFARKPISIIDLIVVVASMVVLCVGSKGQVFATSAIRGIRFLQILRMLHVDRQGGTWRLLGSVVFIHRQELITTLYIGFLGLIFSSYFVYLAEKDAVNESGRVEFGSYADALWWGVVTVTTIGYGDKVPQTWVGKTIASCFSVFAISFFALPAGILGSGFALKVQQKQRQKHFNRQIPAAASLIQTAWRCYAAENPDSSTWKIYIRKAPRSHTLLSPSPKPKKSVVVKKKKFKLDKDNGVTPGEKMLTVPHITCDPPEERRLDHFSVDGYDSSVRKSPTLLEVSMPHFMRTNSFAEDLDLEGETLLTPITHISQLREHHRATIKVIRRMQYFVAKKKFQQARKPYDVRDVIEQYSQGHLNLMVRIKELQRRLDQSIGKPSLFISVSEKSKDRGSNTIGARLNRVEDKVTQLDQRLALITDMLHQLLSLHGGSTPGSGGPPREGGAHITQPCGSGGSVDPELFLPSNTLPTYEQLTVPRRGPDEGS
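Assay system: CHO-K1 cells stably expressing KCNQ1; Medium: assay buffer with matched DMSO; Also added: K+/Tl+ depolarizing stimulus; Dosing: single dose; Timing: dye 90 min, compound 20 min, room temperature; Measured by: kinetic FluxOR thallium fluorescence, 10-s 1-Hz baseline, 110-s post-stimulus read; Read-out: peak-minus-minimum fluorescence over initial fluorescence, negative-control normalized, B-scored.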
KCNQ1 inh – human KCNQ1 channel inhibition | P51787 | CHO-K1 KCNQ1, FluxOR thallium flux fluorescence; hits give high values | B-score at 10 µM | actives 1.3% (n = 310,000) | AID 2642;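 active = compounds whose thallium flux B-score, printed positive for inhibition, exceeds three library SD while starting fluorescence stays within three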;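 also: channel opened by potassium depolarization with thallium stimulus after 20 min compound exposure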
hERG rescue – compounds protecting human hERG from proarrhythmic drug block; Q12809; CHO-hERG, FluxOR thallium flux, dofetilide IC70 present; activation (rescue from dofetilide block), less the hit threshold, % at 10 µM; actives 0.51% (n = 310,000); AID 1511;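 active = activation above the mean of controls blocked by dofetilide plus 5 SD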;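 also: thallium influx through hERG after potassium depolarization seen as dye fluorescence rise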
KCNK9 block – blocks the human KCNK9 two-pore domain potassium channel; actives 1.2% (n = 310,000); Q9NPC2; B-score at 10 µM; HEK293 KCNK9, FluxOR thallium flux fluorescence; hits give low values; AID 488922;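 active = ratio B-score over 3 SD below the library mean, with starting fluorescence within 5 SD of its mean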;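 also: negative B-score means less thallium flux so channel inhibition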
KCNK3 block – human KCNK3 channel inhibition, primary screen; O14649; CHO-KCNK3 thallium flux, FluxOR fluorescence; hits give low values; B-score at 10 µM; actives 0.84% (n = 340,000); AID 602410;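 active = B-score under library mean minus 4 SD, starting fluorescence ratio at most library mean plus 5 SD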;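 also: more negative B-score means stronger inhibition of thallium flux through KCNK3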
KCNQ1 inh valid – confirmation of human KCNQ1 potassium channel inhibitors. shares compounds with KCNQ1 inh. AID 588353. inhibition, % at 10 µM. actives 93% (n = 1,600). KCNQ1 cell line, FluxOR thallium flux fluorescence;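 active = primary screen active, with duplicate mean exceeding buffer control mean plus 3 SD of buffer wells, cut at about 28% in these data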
CHO Tl flux – activity in parental CHO cells lacking KCNQ1. fluorescence ratio (Tl flux) at 10 µM. shares compounds with KCNQ1 inh. parental CHO-K1, FluxOR thallium flux fluorescence ratio; hits give low values; zero means no signal rise above baseline. actives 21% (n = 1,600);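 active = mean of duplicate thallium-flux fluorescence ratios in parental host cells more than 5 SD below the buffer control mean, cut at about 0.38 in these data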;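 also: ratio is peak minus minimum fluorescence divided by baseline fluorescence; actives read low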
KCNQ1 ephys val – human KCNQ1 inhibition validated by electrophysiology; KCNQ1-CHO cells, automated patch clamp current; calls only at 10 µM; shares compounds with KCNQ1 inh; actives 20% (n = 490);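 active = KCNQ1 current drop exceeding 3 SD of negative control wells, seen in both duplicate runs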;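 also: steady state current during a 2 s step from -80 to +40 mV; negative values mean current inhibition and positive values mean potentiation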
KCNQ2 spec – rat KCNQ2 inhibition in KCNQ1 inhibitor specificity screen; shares compounds with KCNQ1 inh; KCNQ2 cells, FluxOR thallium flux fluorescence; inhibition, % at 10 µM; actives 71% (n = 1,600); AID 651746;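 active = mean percent inhibition of the KCNQ2 thallium signal more than 5 SD above the buffer-only control wells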;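 also: KCNQ2 expressed in CHO cells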
KCNQ1 KCNE1 spec – human KCNQ1/KCNE1 inhibition in KCNQ1 specificity screen | shares compounds with KCNQ1 inh | KCNQ1/KCNE1 cells, FluxOR thallium flux fluorescence | inhibition, % at 10 µM | actives 77% (n = 1,600);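 active = mean percent inhibition of duplicate wells above the buffer-only control mean plus 3 SD of those controls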
KCNK9 block conf – confirmation of human KCNK9 potassium channel inhibitors; shares compounds with KCNK9 block; HEK293 KCNK9 cells, FluxOR thallium flux fluorescence; inhibition, % at 10 µM; actives 43% (n = 4,900); AID 492992;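 active = thallium signal inhibited by more than 5 SD of the compound-free buffer control wells, on both duplicate plates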
Kir2-1 spec – selectivity of KCNK9 modulators against mouse Kir2.1. Kir2.1 cells, FluxOR thallium flux fluorescence. actives 4% (n = 4,900). inhibition, % at 10 µM. shares compounds with KCNK9 block;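 active = thallium signal drop more than 5 SD beyond the mean of the no-compound control wells, seen in both duplicate plates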;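 also: signal is fluorescence rise after thallium addition divided by baseline fluorescence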
HEK293 Tl ctr – non-induced cell nonspecific activity of KCNK9 modulators. shares compounds with KCNK9 block. non-induced KCNK9-HEK293, FluxOR thallium flux. inhibition, % at 10 µM. actives 40% (n = 4,900). AID 492997;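 active = thallium signal drop beyond 5 SD of the untreated control mean, on both duplicate plates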
KCNK3 confirm – human KCNK3 channel inhibition, confirmation assay; ratio percent of control, % at 10 µM; shares compounds with KCNK3 block; CHO-KCNK3 thallium flux, FluxOR fluorescence; 0% buffer, 100% carvedilol maximal block; AID 651638; actives 99% (n = 2,400);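 active = ratio percent of control, averaged over triplicates, above buffer control mean plus 5 SD, cut at about 64% in these data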;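 also: ratio is the fluorescence rise from min to max over baseline after thallium stimulus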
KCNK3 noninduced – KCNK3 inhibitor counter-screen hit in non-induced cells. non-induced KCNK3 parental cells, FluxOR thallium flux; hits give low values. shares compounds with KCNK3 block. AID 651747. thallium flux ratio (lower = more inhibition) at 10 µM. actives 40% (n = 2,400);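 active = thallium flux ratio, averaged over three wells, more than 5 SD below the buffer control mean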;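 also: host cells are CHO cells without KCNK3 induction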
Of the large screens only hits and unclear results are named; the others gave an inactive call (follow-up assays come after a bar, where shown).

NS(=O)(=O)c1ccc(N2CCN(CCOc3ccc(Cl)cc3)CC2)nc1	none
COc1ccc(C)cc1NC(=O)NCc1ccco1	none
Cc1noc(C)c1S(=O)(=O)Nc1ccc(O)c2c(=O)cc(-c3ccccc3Cl)oc12	none | KCNK9 block conf inactive | Kir2-1 spec inactive | HEK293 Tl ctr inactive
CN(C)S(=O)(=O)c1cccc(C(=O)Nc2cc(Cl)cc(Cl)c2)c1	KCNQ1 inh 7, KCNK3 block -13 | KCNQ1 inh valid 67 | CHO Tl flux inactive | KCNQ2 spec 110% | KCNQ1 KCNE1 spec inactive | KCNK3 confirm 126 | KCNK3 noninduced inactive
COc1cccc(C(=O)Nc2nc(-c3ccncc3)cs2)c1	none
S=c1nc(-c2ccccc2)n(-c2ccccc2)[nH]1	none
CCCn1c(SCC(=O)c2ccc(OC)c(OC)c2)nc2c1c(=O)n(C)c(=O)n2C	none
CC(=O)c1c(C)[nH]c(C(=O)Nc2cccc(S(=O)(=O)N(C)c3ccccc3)c2)c1C	KCNQ1 inh 16, KCNK9 block -8.6, KCNK3 block -11 | KCNQ1 inh valid 128 | CHO Tl flux 0.35 | KCNQ2 spec 143% | KCNQ1 KCNE1 spec 184% | KCNK9 block conf inactive | Kir2-1 spec inactive | HEK293 Tl ctr 36% | KCNK3 confirm 133 | KCNK3 noninduced 0.12
Cc1ccc(C(C)C)cc1OCC(=O)NC1CCCCCCC1	KCNQ1 inh 9, KCNK3 block -10 | KCNQ1 inh valid 116 | CHO Tl flux inactive | KCNQ1 ephys val inactive | KCNQ2 spec inactive | KCNQ1 KCNE1 spec 113% | KCNK3 confirm 114 | KCNK3 noninduced inactive
Cc1cccc(NC(=O)CSc2nc3ccccc3nc2N2CC(C)OC(C)C2)c1 (stereo unspecified)	KCNQ1 inh 8, KCNK3 block -11 | KCNQ1 inh valid 102 | CHO Tl flux inactive | KCNQ1 ephys val inactive | KCNQ2 spec 122% | KCNQ1 KCNE1 spec 132% | KCNK3 confirm 114 | KCNK3 noninduced inactive
COC(=O)c1c(NC(=O)C2=COCCO2)sc(C)c1C	none
CCN(CC)S(=O)(=O)c1ccc2oc(SCc3ccc(F)cc3)nc2c1	KCNQ1 inh 9, KCNK9 block -8.7, KCNK3 block -11 | KCNQ1 inh valid 82 | CHO Tl flux inactive | KCNQ2 spec 80% | KCNQ1 KCNE1 spec 102% | KCNK9 block conf 36% | Kir2-1 spec inactive | HEK293 Tl ctr 41% | KCNK3 confirm 100 | KCNK3 noninduced inactive
COc1ccc2[nH]c(C(=O)N/N=C/c3ccccc3OC)cc2c1	none
O=C(Nc1cccc(C(=O)Nc2cccc(Br)c2)c1)c1ccccc1	KCNQ1 inh 13, KCNK3 block -12 | KCNQ1 inh valid 116 | CHO Tl flux inactive | KCNQ1 ephys val inactive | KCNQ2 spec 111% | KCNQ1 KCNE1 spec 151% | KCNK3 confirm 118 | KCNK3 noninduced inactive
CC(=O)CCc1ccc(OCCCOc2cccc3cccnc23)cc1	none
O=C(c1ccc(CSc2nc3ccncc3[nH]2)cc1)N1CCN(c2cccc(Cl)c2)CC1	KCNQ1 inh 13, KCNK3 block -11 | KCNQ1 inh valid 134 | CHO Tl flux 0.32 | KCNQ2 spec 111% | KCNQ1 KCNE1 spec 193% | KCNK3 confirm 134 | KCNK3 noninduced 0.15
CC1(C)CC(=O)C/C(=N\NC(=S)NCc2ccccc2)C1	none
CC(C)Nc1nc(NC(C)C)nc(N(C#N)CCOc2ccc(Cl)cc2Cl)n1	KCNQ1 inh 14, KCNK9 block -7.9, KCNK3 block -12 | KCNQ1 inh valid 134 | CHO Tl flux 0.31 | KCNQ2 spec 128% | KCNQ1 KCNE1 spec active | KCNK3 confirm 135 | KCNK3 noninduced 0.13
O=C(Cn1c(=O)c2c(ncn2C2CCCC2)n(Cc2ccccc2)c1=O)N1CCc2ccccc21	none | KCNK9 block conf inactive | Kir2-1 spec inactive | HEK293 Tl ctr inactive
COc1cc(C)ccc1NC(=O)Cc1csc(NC(=O)Nc2ccccc2OC)n1	KCNQ1 inh 17, KCNK9 block -8.8, KCNK3 block -13 | KCNQ1 inh valid 115 | CHO Tl flux inactive | KCNQ1 ephys val inactive | KCNQ2 spec 121% | KCNQ1 KCNE1 spec 172% | KCNK9 block conf 28% | Kir2-1 spec inactive | HEK293 Tl ctr 24% | KCNK3 confirm 133 | KCNK3 noninduced inactive
Cc1cc(NC(=O)Nc2cccc(Cl)c2)n(-c2ccccn2)n1	KCNQ1 inh 14, KCNK9 block -13, KCNK3 block -11 | KCNQ1 inh valid 192 | CHO Tl flux inactive | KCNQ1 ephys val inactive | KCNQ2 spec 125% | KCNQ1 KCNE1 spec active | KCNK9 block conf 54% | Kir2-1 spec inactive | HEK293 Tl ctr 32% | KCNK3 confirm 126 | KCNK3 noninduced inactive
CC(=O)Nc1ccc(Nc2cc(C(C)C)nc3c(-c4ccccc4)c(C)nn23)cc1	KCNQ1 inh 7, KCNK3 block -12 | KCNQ1 inh valid 118 | CHO Tl flux 0.38 | KCNQ2 spec 77% | KCNQ1 KCNE1 spec 134% | KCNK3 confirm 123 | KCNK3 noninduced inactive
